# Assay results taken from publication PMC7518337 (Chemistry of materials : a publication of the American …, 2018).
# How the values were obtained:
# [1] = In vivo safety evaluation during and after anticancer treatment; set-up: species or system mice
# Method in brief: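 Xenograft-bearing nude mice were treated with test compound or doxorubicin control over a 13-day regimen. During and after treatment, blood counts (WBC, RBC, thrombocytes), liver weight, serum ALT and AST, and CRE and BUN were determined. A hospital clinical laboratory ran these by standard procedures. Liver and kidney sections were H&E stained. Mean ± s.e., t-test.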
# [2] = system: xenografted HCT116 p53^+/+ tumors; assay: In vivo antitumor activity in colon cancer xenograft model; set-up: species or system BALB/c nude mice; details: for amounts of apoptotic cells in xenograft tumors (TUNEL assay): compared to the control, Figure 6E
# Method in brief: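 Nude mice carried subcutaneous HCT116 p53+/+ xenografts in the right flank. They were randomised into groups of n = 6 and dosed every other day on days 1, 3, 5, 7, 9, 11 and 13. Test compounds and Nutlin-3 were given at 3 mg/kg, doxorubicin at 1.5 mg/kg, and PBS served as control. Tumors were excised on day 13 for H&E and TUNEL staining (×200). Mean ± s.e., n = 5.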
# HCT116 p53^+/+ cells = assay: Cell cycle distribution; format: cell-based; details: 200 nM PSP-^DPMI, 5 μM Nutlin3, 24 h
# p53 and p21 expression = assay: Western blot analysis of p53 and p21; format: cell-based; details: PSP-^DPMI 200 nM, Nutlin3 5 μM, 24 h, p53 in HCT116 p53^+/+, MCF7, A375, p21 in HCT116 p53^+/+, vs PSP, PBS control
# [3] = clinical trial in liposarcoma; cited from earlier work
Structure (SMILES),"blood cell counts (WBCs, thrombocyte, RBCs) ([1]; Figure 8B–D)","kidney function and histology (CRE, BUN, H&E) ([1]; Figure 8I–K)",spleen health ([1]; Figure S15),"body weight ([1]; after a 13-day administration, Figure S14)","liver weight ([1]; compared to healthy mice, Figure 8E)","levels of liver enzymes ALT and AST ([1]; serum, compared to control or healthy mice, Figure 8F,G)",amounts of apoptotic cells in xenograft tumors (TUNEL assay) [2],"tumor pathomorphology (H&E) ([2]; tumors isolated on day 13, Figure 6C)",cell cycle effect (HCT116 p53^+/+ cells),expression of p53 or p21 (p53 and p21 expression),adverse events in patients [3]
"COc1cccc2c1C(=O)c1c(O)c3c(c(O)c1C2=O)C[C@@](O)(C(=O)CO)C[C@@H]3O[C@H]1C[C@H](N)[C@H](O)[C@H](C)O1 [DOX, doxorubicin]",a certain level of leukopenia and thrombopenia,symptoms of glomerular lesions,serious spleen failure,significant decrease of body weight,decreased liver weight,aberrant levels,significantly increased,misshapen tumors and cells,–,–,–
COc1ccc(C2=N[C@@H](c3ccc(Cl)cc3)[C@@H](c3ccc(Cl)cc3)N2C(=O)N2CCNC(=O)C2)c(OC(C)C)c1 [Nutlin3],–,–,–,–,–,–,significantly increased,–,arrest in G0/G1 phase,significantly increased the expression of p53 or p21,–
CCOc1cc(C(C)(C)C)ccc1C1=N[C@@](C)(c2ccc(Cl)cc2)[C@@](C)(c2ccc(Cl)cc2)N1C(=O)N1CCN(CCCS(C)(=O)=O)CC1 [RG7112],–,–,–,–,–,–,–,–,–,–,thrombocytopenia and neutropenia have been seen in many patients
